Test results: PubChem BioAssay
Unmarked numbers belong to inactive results.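 How the source made its calls: active means viability at or below 30% in both replicate assays; inconclusive means viability at or below 30% in just one of the two assays; inactive means the rest.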

Assay: HUVEC growth inhibition – cell-based, human, primary screen (AID 575);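 further: 100% = median of untreated cell wells with 0.1% DMSO on each plate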
Conditions: HUVEC proliferation, CellTiter-Glo luminescence, 72 h; at 10 µM; stronger effect = lower value
Outline: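 Material: primary human umbilical vein endothelial cells / Schedule: 72 h exposure, 37 °C, 5% CO2, 30 min RT equilibration / Signal: ATP-based CellTiter-Glo luminescent read / Read-out basis: percent of median DMSO-control luminescence / Control set: 32 DMSO-only cell-control wells (high), 32 MePR drug-control wells (low) per plate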

Row | Compound | viability [%]
1 | CCn1cnc2sc(C(=O)Nc3ccc4c(c3)OCO4)c(C)c2c1=O | 96.2
2 | COc1ccc(CCN(Cc2cc3cccc(C)c3[nH]c2=O)C(=O)N2CCCC2)cc1OC | 104
3 | COCCCNC(=O)C1CCN(C(=O)Nc2ccc(Cl)cc2)CC1 | 92.2
4 | CC1(C)CC(=O)C(C=NC(CCC(N)=O)C(=O)O)=C(O)C1 (stereo unspecified) | 96.5
5 | O=c1c(O)c(-c2ccc(O)cc2O)oc2cc(O)cc(O)c12 | 97.5
6 | CNC(=O)OC(C)CNS(=O)(=O)c1ccc(C)cc1 (stereo unspecified) | 106
7 | Cc1ccc(S(=O)(=O)N2CCN(c3nc(C(C)C)c4c(c3C#N)CC(C)(C)OC4)CC2)cc1 | 111
8 | Cc1ccc(Cl)cc1N1CCN(C(=O)CN2C(=O)c3cccc4cccc2c34)CC1 | 66.6
9 | Cc1ccc2c(CC(=O)OCc3csc(C)n3)coc2c1 | 90.3
10 | CC(C)(C)n1ncc2c(=O)n(CC(=O)NCc3ccccc3)cnc21 | 54.7
11 | COc1ccc(OCC(=O)Nc2ccc(N3CCOCC3)c(Cl)c2)cc1 | 96.1
12 | O=C(Nc1ccccc1-c1ccccc1)NC1CCN(C(=O)N2CCOCC2)CC1 | 95.9
13 | O=C1[C@@H]2C(c3ccccc3Cl)=NO[C@@H]2C(=O)N1Cc1ccccc1 | 116
14 | CC(=O)c1ccc(NC(=O)CCc2c(C)nc3ncnn3c2C)cc1 | 87.5
15 | Cc1nc2scc(-c3ccco3)c2c(=O)n1/N=C/N(C)C | 76.1
16 | O=C(O)c1ccc(COc2ccc(Cl)cc2)o1 | 84.7
